Data taken from ChEMBL document CHEMBL1129264, “Mercaptoacyl dipeptides as orally active dual inhibitors of angiotensin-converting enzyme and neutral endopeptidase” (1996).

Assays:
Rattus norvegicus [1] = assay: Plasma ANF Concentration in the Conscious Rat at a dose of 13.5(po)mg/kg at 2 h; type: functional
In short: (§1)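 Male Sprague-Dawley rats (275-390 g), catheterized in femoral artery and vein under ketamine (150 mg/kg)/acepromazine, tethered and recovered 24 h, studied conscious. Continuous iv rat ANF(99-126) infusion at 450 ng/kg/min for 5 h; baseline blood at 60 min, then oral dosing, sampling at 30-240 min.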

Rattus norvegicus [2] = assay: Plasma ANF Concentration in the Conscious Rat at a dose of 13.5(po)mg/kg at 4 h; type: functional; in short: as §1
Rattus norvegicus [3] = assay: Plasma ANF Concentration in the Conscious Rat at a dose of 13.5(po)mg/kg at 1 h; type: functional; in short: as §1
[4] = biological target: T1, Angiotensin-converting enzyme (Rattus norvegicus) (UniProt P47820); assay: Compound was tested for plasma inhibition of Angiotensin I converting enzyme activity in the conscious rat. Expressed as Inhibition of AI pressor response at 4 hr at a dose of 13.5 mg/kg po; type: organism-based; parameters: dose 13.5 mg/kg
T1 sequence (whole entry): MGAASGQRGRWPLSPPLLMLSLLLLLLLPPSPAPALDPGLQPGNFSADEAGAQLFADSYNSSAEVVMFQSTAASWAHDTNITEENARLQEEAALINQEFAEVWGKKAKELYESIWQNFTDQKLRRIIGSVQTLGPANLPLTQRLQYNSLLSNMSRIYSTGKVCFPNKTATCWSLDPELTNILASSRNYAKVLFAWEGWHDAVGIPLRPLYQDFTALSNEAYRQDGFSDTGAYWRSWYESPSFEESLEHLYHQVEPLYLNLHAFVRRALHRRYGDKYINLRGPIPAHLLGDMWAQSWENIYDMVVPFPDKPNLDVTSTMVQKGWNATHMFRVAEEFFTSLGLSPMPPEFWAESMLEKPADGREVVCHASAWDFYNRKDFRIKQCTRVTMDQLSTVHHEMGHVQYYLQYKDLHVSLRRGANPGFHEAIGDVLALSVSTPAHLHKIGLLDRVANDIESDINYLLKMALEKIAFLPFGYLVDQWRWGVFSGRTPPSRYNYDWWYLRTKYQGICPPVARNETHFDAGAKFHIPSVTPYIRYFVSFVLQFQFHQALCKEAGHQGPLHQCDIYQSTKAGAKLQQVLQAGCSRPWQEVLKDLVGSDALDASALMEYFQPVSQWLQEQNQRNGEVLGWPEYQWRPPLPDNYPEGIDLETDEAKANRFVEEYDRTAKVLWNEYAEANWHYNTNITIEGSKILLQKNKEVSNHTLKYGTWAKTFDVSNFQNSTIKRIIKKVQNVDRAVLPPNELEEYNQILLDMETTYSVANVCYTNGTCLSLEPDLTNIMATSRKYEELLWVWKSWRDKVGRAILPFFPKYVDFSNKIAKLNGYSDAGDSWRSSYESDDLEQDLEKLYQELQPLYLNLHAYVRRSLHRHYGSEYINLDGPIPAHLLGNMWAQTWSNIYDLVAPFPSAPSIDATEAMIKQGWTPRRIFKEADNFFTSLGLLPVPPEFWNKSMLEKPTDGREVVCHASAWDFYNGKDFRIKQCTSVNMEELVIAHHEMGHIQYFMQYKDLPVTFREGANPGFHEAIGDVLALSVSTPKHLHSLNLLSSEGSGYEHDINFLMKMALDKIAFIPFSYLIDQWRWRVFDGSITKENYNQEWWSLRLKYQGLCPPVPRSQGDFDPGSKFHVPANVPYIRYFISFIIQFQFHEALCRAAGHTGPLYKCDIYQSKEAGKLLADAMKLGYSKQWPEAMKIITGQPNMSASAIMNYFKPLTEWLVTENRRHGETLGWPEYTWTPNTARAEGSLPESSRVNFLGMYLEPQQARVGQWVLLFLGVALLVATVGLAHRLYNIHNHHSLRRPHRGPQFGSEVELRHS
In short: (§2)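 Male conscious normotensive Sprague-Dawley rats (275-390 g), prepared under methohexital sodium (75 mg/kg ip) with femoral arterial and venous catheters. The next day, pressor responses to three angiotensin-I challenges (300 ng/kg iv) were recorded. Compound was then given orally and angiotensin-I challenges were repeated at set times. Percent inhibition is relative to the mean of the three baseline responses.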

Rattus norvegicus [5] = assay: Plasma ANF Concentration in the Conscious Rat at a dose of 13.5(po)mg/kg at 0.5 h; type: functional; in short: as §1
[6] = biological target: T1, Angiotensin-converting enzyme (Rattus norvegicus); assay: Compound was tested for plasma inhibition of Angiotensin I converting enzyme activity in the conscious rat. Expressed as Inhibition of AI pressor response at 2 hr at a dose of 13.5 mg/kg po; type: organism-based; parameters: dose 13.5 mg/kg
In short: (§3)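 Male conscious normotensive Sprague-Dawley rats (275-390 g), given femoral arterial and venous catheters under methohexital sodium (75 mg/kg ip) anesthesia. Next day, pressor responses to three angiotensin-I challenges (300 ng/kg iv) recorded by direct arterial pressure. Compound then dosed orally, and AI challenge repeated at set times. Each post-dose response compared with the mean of the three baseline responses, giving % inhibition.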

[7] = biological target: T1, Angiotensin-converting enzyme (Rattus norvegicus); assay: Compound was tested for plasma inhibition of Angiotensin I converting enzyme activity in the conscious rat. Expressed as Inhibition of AI pressor response at 6 hr at a dose of 13.5 mg/kg po; type: organism-based; parameters: dose 13.5 mg/kg; in short: as §2
[8] = biological target: T1, Angiotensin-converting enzyme (Rattus norvegicus); assay: Compound was tested for plasma inhibition of Angiotensin I converting enzyme activity in the conscious rat. Expressed as Inhibition of AI pressor response at 1 hr at a dose of 13.5 mg/kg po; type: organism-based; parameters: dose 13.5 mg/kg; in short: as §3
[9] = biological target: T1, Angiotensin-converting enzyme (Rattus norvegicus); assay: Compound was tested for plasma inhibition of Angiotensin I converting enzyme activity in the conscious rat. Expressed as Inhibition of AI pressor response at 6 hr at a dose of 12.4 mg/kg po; type: organism-based; parameters: dose 12.4 mg/kg; in short: as §2
[10] = biological target: T1, Angiotensin-converting enzyme (Rattus norvegicus); assay: Compound was tested for plasma inhibition of Angiotensin I converting enzyme activity in the conscious rat. Expressed as Inhibition of AI pressor response at 2 hr at a dose of 12.4 mg/kg po; type: organism-based; parameters: dose 12.4 mg/kg; in short: as §3
Rattus norvegicus [11] = assay: Plasma ANF Concentration in the Conscious Rat at a dose of 12.4 (p.o.) mg/kg at 4 h; type: functional
In short: (§4)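 Male Sprague-Dawley rats (275-390 g) received femoral artery and vein catheters under ketamine (150 mg/kg)/acepromazine and recovered for 24 h, tethered, before study conscious. ratANF(99-126) was infused at 450 ng/kg/min iv for 5 h. Baseline blood was drawn at 60 min into the infusion, then compound was given po.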

Rattus norvegicus [12] = assay: Plasma ANF Concentration in the Conscious Rat at a dose of 12.4 (p.o.) mg/kg at 1 h; type: functional; in short: as §4
Rattus norvegicus [13] = assay: Plasma ANF Concentration in the Conscious Rat at a dose of 12.4 (p.o.) mg/kg at 0.5 h; type: functional; in short: as §4
[14] = biological target: T1, Angiotensin-converting enzyme (Rattus norvegicus); assay: Compound was tested for plasma inhibition of Angiotensin I converting enzyme activity in the conscious rat. Expressed as Inhibition of AI pressor response at 1 hr at a dose of 12.4 mg/kg po; type: organism-based; parameters: dose 12.4 mg/kg; in short: as §3
Rattus norvegicus [15] = assay: Plasma ANF Concentration in the Conscious Rat at a dose of 12.4 (p.o.) mg/kg at 2 h; type: functional; in short: as §4
[16] = biological target: T1, Angiotensin-converting enzyme (Rattus norvegicus); assay: Compound was tested for plasma inhibition of Angiotensin I converting enzyme activity in the conscious rat. Expressed as Inhibition of AI pressor response at 4 hr at a dose of 12.4 mg/kg po; type: organism-based; parameters: dose 12.4 mg/kg; in short: as §3
[17] = biological target: T1, Angiotensin-converting enzyme (Rattus norvegicus); assay: Compound was tested for plasma inhibition of Angiotensin I converting enzyme activity in the conscious rat. Expressed as Inhibition of AI pressor response at 4 hr at a dose of 12.7 mg/kg po; type: organism-based; parameters: dose 12.7 mg/kg; in short: as §3
[18] = biological target: T1, Angiotensin-converting enzyme (Rattus norvegicus); assay: Compound was tested for plasma inhibition of Angiotensin I converting enzyme activity in the conscious rat. Expressed as Inhibition of AI pressor response at 2 hr at a dose of 12.7 mg/kg po; type: organism-based; parameters: dose 12.7 mg/kg; in short: as §3
Rattus norvegicus [19] = assay: Plasma ANF Concentration in the Conscious Rat at a dose of 12.7(po)mg/kg at 4 h; type: functional; in short: as §4
Rattus norvegicus [20] = assay: Plasma ANF Concentration in the Conscious Rat at a dose of […]; type: functional; settings: in the assay text read “12.7(po)mg/kg” for “12.4(po)mg/kg”; in short: as §4
Rattus norvegicus [21] = assay: Plasma ANF Concentration in the Conscious Rat at a dose of 12.7(po)mg/kg at 1 h; type: functional; in short: as §4
[22] = biological target: T1, Angiotensin-converting enzyme (Rattus norvegicus); assay: Compound was tested for plasma inhibition of Angiotensin I converting enzyme activity in the conscious rat. Expressed as Inhibition of AI pressor response at 1 hr at a dose of 12.7 mg/kg po; type: organism-based; parameters: dose 12.7 mg/kg; in short: as §3
Rattus norvegicus [23] = assay: Plasma ANF Concentration in the Conscious Rat at a dose of 12.7(po)mg/kg at 0.5 h; type: functional; in short: as §4
[24] = biological target: T1, Angiotensin-converting enzyme (Rattus norvegicus); assay: Compound was tested for plasma inhibition of Angiotensin I converting enzyme activity in the conscious rat. Expressed as Inhibition of AI pressor response at 6 hr at a dose of 12.7 mg/kg po; type: organism-based; parameters: dose 12.7 mg/kg; in short: as §2

CCOC(=O)[C@H](Cc1ccc(OC(=O)COC)cc1)NC(=O)C1(NC(=O)[C@H](SC(C)=O)C(C)C)CCCC1
Control (Rattus norvegicus [1]): 252% | Control (Rattus norvegicus [2]): 223% | Control (Rattus norvegicus [3]): 263% | inhibition [4]: 70% | Control (Rattus norvegicus [5]): 203% | inhibition [6]: 79% | inhibition [7]: 61% | inhibition [8]: 79%

CCCCOC(=O)[C@H](Cc1ccc(O)cc1)NC(=O)C1(NC(=O)[C@H](SC(C)=O)C(C)C)CCCC1
inhibition [9]: 72% | inhibition [10]: 78% | Control (Rattus norvegicus [11]): 185% | Control (Rattus norvegicus [12]): 133% | Control (Rattus norvegicus [13]): 131% | inhibition [14]: 76% | Control (Rattus norvegicus [15]): 178% | inhibition [16]: 70%

CC(=O)S[C@@H](C(=O)NC1(C(=O)N[C@@H](Cc2ccc(O)cc2)C(=O)OCCC(C)C)CCCC1)C(C)C
inhibition [17]: 77% | inhibition [18]: 77% | Control (Rattus norvegicus [19]): 251% | Control (Rattus norvegicus [20]): 236% | Control (Rattus norvegicus [21]): 235% | inhibition [22]: 83% | Control (Rattus norvegicus [23]): 178% | inhibition [24]: 60%
